Calls of active or inactive are those of the source.

In one data set the test system is Staphylococcus aureus. Kind of data set: Antibacterial activity against Staphylococcus aureus after 18 hrs by broth microdilution method. The format is functional. In short, it runs like this: (§1)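 Bacteria grown to mid-log phase in LB medium at 37 °C. Peptides 2-fold serially diluted from 200 μM to 1.56 μM and mixed 1:1 with inoculum of 10^6 CFU per mL. Incubation 18 h at 35 °C. MIC is the lowest concentration giving complete growth inhibition by visual inspection […].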
For orientation: In broth dilution the organism is exposed to a series of concentrations in liquid medium.

Data set [1] concerns Staphylococcus epidermidis. Kind of data set: Antibacterial activity against Staphylococcus epidermidis after 18 hrs by broth microdilution method. The format is functional. In a few lines: as §1
The test system of data set [2] is Escherichia coli. Kind of data set: Antibacterial activity against Escherichia coli NBRC 3972 after 18 hrs by broth microdilution method. The note with it: NBRC 3972, 18 h. Format: functional. In short, it runs like this:
as §1

Data set [3] relates to Escherichia coli. The experiment in a line: Antibacterial activity against Escherichia coli DH5[alpha] after 18 hrs by broth microdilution method. The format is functional. In a few lines: as §1
Another data set relates to Proteus vulgaris. The experiment in a line: Antibacterial activity against Proteus vulgaris NBRC 3045 after 18 hrs by broth microdilution method. Format: functional. The note with it: NBRC 3045, 18 h. In a few lines: as §1
The subject of a further data set is Pseudomonas aeruginosa. Kind of data set: Antibacterial activity against Pseudomonas aeruginosa NBRC 13725 after 18 hrs by broth microdilution method. The note with it: NBRC 13275, 18 h, in the assay text read “NBRC 13275” for “NBRC 13725”. The format is functional. In short, it runs like this: as §1
A further data set has as its system Erythrocyte. Kind of data set: Hemolytic activity in human RBC after 3 hrs. Format: ADME, cell-based. In short, it runs like this:
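Human red blood cells from Japanese Red Cross volunteers, washed three times and resuspended in PBS. Mixed 1:1 with diluted peptide and incubated 3 h at 37 °C. After centrifugation, supernatant absorbance read at 535 nm. Triton X-100 and M-lycotoxin served as positive controls.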

Another data set relates to Lipid bilayer. Kind of data set: Induction of membrane disruption in PG/CL/PE unilamellar vesicles assessed as increase in carboxyfluorescein leakage at 6.25 uM by fluorescence assay. In short, it runs like this: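 E. coli-mimic liposomes of PG/CL/PE (2 : 1 : 7, w/w) loaded with 50 mM carboxyfluorescein in 20 mM Tris-HCl, pH 7.4; free dye removed by Sephadex G-50 gel filtration. Peptide added at 6.25 μM and leakage read by fluorescence. Release (%) = (Fobs−F0)/(F100−F0) × 100, with 100% set by Triton X-100.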

The subject of data set [4] is TIG-3. Kind of data set: Cytotoxicity against human TIG3 at 100 uM after 72 hrs by WST-8 assay. Format: cell-based. The note with it: tig-3, 72 h. In a few lines: (§2)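 Human normal fibroblast TIG-3 cells kept in DMEM with 10% FBS and 100 μg ml–1 kanamycin. Seeded at 5 × 10^3 cells per well, treated 24 h later for 72 h. WST-8 reagent then added for 0.5 h at 37 °C, 5% CO2, and absorbance read at 450 nm. Means ± SD, n = 4.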
A general note: Formazan colour is commonly taken as a measure of viable cells.

In data set [5] the test system is TIG-3. Kind of data set: Cytotoxicity against human TIG3 at 1 to 100 uM after 72 hrs by WST-8 assay. The note with it: tig-3, 72 h. The format is cell-based. In a few lines: as §2

What is called MIC is the smallest concentration in the dilution series that meets the test's criterion for growth inhibition. A lower MIC goes with greater potency. Usually IC50 stands for the midpoint of a concentration-inhibition curve. For the substance H-GIGKFLHSAKKFGKAFVGEIMNS-NH2, the MIC in the data set on Staphylococcus aureus is 100 µM; in data set [1], 25 µM; in the data set on Escherichia coli [2], 3.12 µM; against Escherichia coli [3] it was 3.12 µM; against Proteus vulgaris, over 100 µM; with Pseudomonas aeruginosa, 12.5 µM. Further, the concentration for half-maximal inhibition (IC50) with Erythrocyte was over 100 µM.

In the data set with Erythrocyte, H-IWLTALKFLGKHAAKHLAKQQLSKL-NH2 came in with an IC50 of 0.78 µM.

As for H-KKKKKKKKKGGGLLALLALLA-NH2, the MIC in the data set on Staphylococcus aureus is 12.5 µM; in [1], 6.25 µM; in the data set with Escherichia coli [2], 6.25 µM; against Escherichia coli [3] it was 12.5 µM; in the data set on Proteus vulgaris, over 100 µM; against Pseudomonas aeruginosa, 6.25 µM. In the data set on Lipid bilayer, the result was Active. The substance also came in with an IC50 in the data set with Erythrocyte of 25 µM. Also, the Activity result in the data set on TIG-3 [4] was “Toxic”.

With H-KKKLAKLKLGAKLKLKGKLGA-NH2, the MIC against Staphylococcus aureus is 100 µM; in data set [1], 6.25 µM; with Escherichia coli [2] it was 12.5 µM; against Escherichia coli [3] it was 25 µM; with Proteus vulgaris it was over 100 µM; with Pseudomonas aeruginosa it was 3.12 µM. The outcome in the data set with Lipid bilayer was Active. This substance also registered an IC50 with Erythrocyte of 100 µM. Moreover, in the data set on TIG-3 [5], the Activity entry is given as “Non-Toxic”.

On to H-KLLKKAGKLLKKAGKLLKKAG-NH2, for which the MIC was 12.5 µM against Staphylococcus aureus; 1.56 µM in [1]; 3.12 µM with Escherichia coli [2]; 3.12 µM against Escherichia coli [3]; over 100 µM against Proteus vulgaris; 1.56 µM against Pseudomonas aeruginosa. For the same substance, the outcome in the data set on Lipid bilayer was Active. This substance showed an IC50 in the data set with Erythrocyte of over 100 µM. Also, the Activity entry in the data set on TIG-3 [5] is listed as “Non-Toxic”.

For the origin of these results see ChEMBL document CHEMBL4334429, “Rational design of novel amphipathic antimicrobial peptides focused on the distribution of cationic amino acid residues” (Medchemcomm, 2019).
